In ChEMBL document CHEMBL1121966, “(2R*,3S*)-1-[125I]Iodo-2,3-bis(4-hydroxyphenyl)pentane ([125I]iodonorhexestrol) and (2R*,3S*)-1-[77Br]Bromo-2,3-bis(4-hydroxyphenyl)pentane ([77Br]bromonorhexestrol), two gamma-emitting estrogens that show receptor-mediated uptake by target tissues in vivo” (1982):

Columns and labels:
Rattus norvegicus [1] = species on record: Rattus norvegicus; assay: Percent injected dose per gram lung at 6 hr; type: functional
Procedure, shortened: (§1)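 Immature (25 day) female Sprague-Dawley rats (ca. 50 g) were dosed iv (jugular or tail vein) in ethanol plus 0.9% NaCl/rat serum (1:1). Doses were 2 μCi of [125I]iodonorhexestrol (≤15 pmol/dose), or 2 μCi each of [77Br]bromonorhexestrol (≤1.25 pmol/dose) and 16α-[125I]iodoestradiol (2 pmol/dose). Rats were killed at 1, 3 or 6 h; blood and tissues were weighed and γ-counted. Thyroid weight assumed 0.005 g/100 g body weight. Mean ± SD.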

Rattus norvegicus [2] = species on record: Rattus norvegicus; assay: Percent injected dose per gram blood at 1 hr with unlabeled estradiol; type: functional
Procedure, shortened: (§2)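 Immature (25-day, ca. 50 g) Sprague-Dawley female rats received an iv injection (jugular or tail vein) of HPLC-purified tracer in ethanol plus 0.9% NaCl/rat serum 1:1. Doses were 2 μCi [125I]iodo tracer (≤15 pmol), or 2 μCi [77Br]bromo tracer (≤1.25 pmol) with 2 μCi 16α-[125I]iodoestradiol. Animals were killed at 1 h; blood and tissues were weighed and γ-counted. Blocking: coinjected unlabeled estradiol, 9 μg (iodo) or 18 μg (bromo). Mean ± SD.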

Rattus norvegicus [3] = species on record: Rattus norvegicus; assay: Percent injected dose per gram thyroid at 6 hr; type: functional, Thyroid gland; procedure, shortened: as §1
[4] = Ovary/blood distribution ratio was determined in immature female rats at 1 hr with unlabeled estradiol; type: functional; procedure, shortened: as §2
[5] = Kidney/blood distribution ratio was determined in immature female rats at 1 hr; type: functional; procedure, shortened: as §2
Rattus norvegicus [6] = species on record: Rattus norvegicus; assay: Percent injected dose per gram kidney at 6 hr; type: functional
Procedure, shortened: (§3)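 Dual-label study in immature 25-day female Sprague-Dawley rats (ca. 50 g). Each received 2 μCi [77Br]bromo tracer (≤1.25 pmol/dose) and 2 μCi 16α-[125I]iodoestradiol (2 pmol/dose) by tail or jugular vein, in ethanol diluted with saline/rat serum 1:1. Rats were killed at 3 or 6 h; blood and 11 tissues were weighed and counted. Five rats per time point; mean ± SD.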

[7] = Tissue/blood distribution ratio was measured in immature female rats at 1 hr; type: functional; procedure, shortened: as §1
Rattus norvegicus [8] = species on record: Rattus norvegicus; assay: Percent injected dose per gram liver at 1 hr; type: functional; procedure, shortened: as §1
[9] = Liver/blood distribution ratio was determined in immature female rats at 1 hr with unlabeled estradiol; type: functional; procedure, shortened: as §2
[10] = Ovary/blood distribution ratio was determined in immature female rats at 3h; type: functional; procedure, shortened: as §3
Rattus norvegicus [11] = species on record: Rattus norvegicus; assay: Percent injected dose per gram Muscle at 1 hr; type: functional; procedure, shortened: as §2
[12] = Uterus/blood distribution ratio was measured in immature female rats at 3h; type: functional; procedure, shortened: as §1
[13] = Uterus/blood distribution of compound was measured in immature female rats at 1 hr with unlabeled estradiol; type: functional
Procedure, shortened: (§4)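 Same iv biodistribution in immature female rats, killed at 1 h, with unlabeled estradiol coinjected to block receptor uptake: 9 μg with [125I]iodonorhexestrol (3 rats), 18 μg with the [77Br]bromonorhexestrol/16α-[125I]iodoestradiol pair (5 rats). Tissue and blood radioactivity were counted as % injected dose/g and tissue-to-blood ratio.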

Rattus norvegicus [14] = species on record: Rattus norvegicus; assay: Percent injected dose per gram kidney at 1 hr; type: functional; procedure, shortened: as §2
[15] = Thyroid/blood distribution ratio was determined in immature female rats at 1 hr; type: functional; procedure, shortened: as §1
[16] = Kidney/blood distribution ratio was determined in immature female rats at 6 hr; type: functional; procedure, shortened: as §3
Rattus norvegicus [17] = species on record: Rattus norvegicus; assay: Percent injected dose per gram spleen at 1 hr; type: functional; procedure, shortened: as §1
Rattus norvegicus [18] = species on record: Rattus norvegicus; assay: Percent injected dose per gram liver at 6 hr; type: functional; procedure, shortened: as §1
Rattus norvegicus [19] = species on record: Rattus norvegicus; assay: Percent injected dose per gram Uterus at 3h; type: functional; procedure, shortened: as §3
[20] = Liver/blood distribution ratio was determined in immature female rats at 3h; type: functional; procedure, shortened: as §3
Rattus norvegicus [21] = species on record: Rattus norvegicus; assay: Percent injected dose per gram kidney at 1 hr with unlabeled estradiol; type: functional; procedure, shortened: as §2
[22] = Lung/blood distribution ratio was determined in immature female rats at 1 hr with unlabeled estradiol; type: functional; procedure, shortened: as §2
Rattus norvegicus [23] = species on record: Rattus norvegicus; assay: Percent injected dose per gram Ovaries at 1 hr with unlabeled estradiol; type: functional; procedure, shortened: as §2
Rattus norvegicus [24] = species on record: Rattus norvegicus; assay: Percent injected dose per gram esophagus at 6 hr; type: functional; procedure, shortened: as §3
Rattus norvegicus [25] = species on record: Rattus norvegicus; assay: Percent injected dose per gram lung at 1 hr; type: functional; procedure, shortened: as §1
Rattus norvegicus [26] = species on record: Rattus norvegicus; assay: Percent injected dose per gram Muscle at 1 hr with unlabeled estradiol; type: functional; procedure, shortened: as §2
[27] = Thyroid/blood distribution ratio was determined in immature female rats at 6 hr; type: functional; procedure, shortened: as §1
[28] = Spleen/blood distribution ratio was determined immature female rats at 1 hr; type: functional; procedure, shortened: as §1
Rattus norvegicus [29] = species on record: Rattus norvegicus; assay: Percent injected dose per gram Ovaries at 3h; type: functional; procedure, shortened: as §3
[30] = Muscle/blood distribution ratio was determined in immature female rats at 3h; type: functional; procedure, shortened: as §3
Rattus norvegicus [31] = species on record: Rattus norvegicus; assay: Percent injected dose per gram kidney at 3h; type: functional; procedure, shortened: as §3
Rattus norvegicus [32] = species on record: Rattus norvegicus; assay: Percent injected dose per gram spleen at 1 hr with unlabeled estradiol; type: functional; procedure, shortened: as §4
Rattus norvegicus [33] = species on record: Rattus norvegicus; assay: Percent injected dose per gram Uterus at 6 hr; type: functional; procedure, shortened: as §3
[34] = Muscle/blood distribution ratio was determined in immature female rats at 6 hr; type: functional; procedure, shortened: as §3
[35] = Uterus/blood distribution ratio was measured in immature female rats at 1 hr; type: functional; procedure, shortened: as §1
[36] = Esophagus/blood distribution ratio was determined in immature female rats at 3h; type: functional; procedure, shortened: as §3
Rattus norvegicus [37] = species on record: Rattus norvegicus; assay: Percent injected dose per gram thyroid at 1 hr with unlabeled estradiol; type: functional, Thyroid gland; procedure, shortened: as §4
[38] = Tissue/blood distribution ratio was measured in immature female rats at 6 hr; type: functional; procedure, shortened: as §1
[39] = Thyroid/blood distribution ratio was determined in immature female rats at 3h; type: functional; procedure, shortened: as §1
[40] = Spleen/blood distribution ratio was determined immature female rats at 3h; type: functional; procedure, shortened: as §1

Compound: C[C@]12CC[C@@H]3c4ccc(O)cc4CC[C@H]3[C@@H]1C[C@@H](I)[C@@H]2O
- Injected dose (Rattus norvegicus [1]): 0.14%
- Injected dose (Rattus norvegicus [2]): 1.22%
- Injected dose (Rattus norvegicus [3]): 276.6%
- Ratio [4]: 1.36
- Ratio [5]: 2
- Injected dose (Rattus norvegicus [6]): 0.4%
- Ratio [7]: 1
- Injected dose (Rattus norvegicus [8]): 2.37%
- Ratio [9]: 3.95
- Ratio [10]: 2.03
- Injected dose (Rattus norvegicus [11]): 0.53%
- Ratio [12]: 7.36
- Ratio [13]: 1.37
- Injected dose (Rattus norvegicus [14]): 1.48%
- Ratio [15]: 30.8
- Ratio [16]: 3.49
- Injected dose (Rattus norvegicus [17]): 0.43%
- Injected dose (Rattus norvegicus [18]): 0.9%
- Injected dose (Rattus norvegicus [19]): 6.83%
- Ratio [20]: 4.76
- Injected dose (Rattus norvegicus [21]): 2.77%
- Ratio [22]: 1.08
- Injected dose (Rattus norvegicus [23]): 2.47%
- Injected dose (Rattus norvegicus [24]): 0.14%
- Injected dose (Rattus norvegicus [25]): 0.75%
- Injected dose (Rattus norvegicus [26]): 0.92%
- Ratio [27]: 472.6
- Ratio [28]: 0.46
- Injected dose (Rattus norvegicus [29]): 1.75%
- Ratio [30]: 0.25
- Injected dose (Rattus norvegicus [31]): 0.94%
- Injected dose (Rattus norvegicus [32]): 0.79%
- Injected dose (Rattus norvegicus [33]): 1.57%
- Ratio [34]: 0.27
- Ratio [35]: 9.54
- Ratio [36]: 0.47
- Injected dose (Rattus norvegicus [37]): 11.9%
- Ratio [38]: 1
- Ratio [39]: 192.8
- Ratio [40]: 0.27
